Laboratory results: ChEMBL document CHEMBL1157407, “Inhibitors of bacterial multidrug efflux pumps from the resin glycosides of Ipomoea murucoides” (2008)
Converted amounts (≈) assume the structure as drawn.

Key:
Type in all cases: functional
[1] = test system: Staphylococcus aureus; assay: Antimicrobial activity against methicillin-resistant Staphylococcus aureus XU212
Procedure, shortened: (§1)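 Broth microdilution MIC per NCCLS guidelines, at least in duplicate, in cation-adjusted Mueller-Hinton broth (20 mg/L Ca2+, 10 mg/L Mg2+). Strains grown on nutrient agar first. Inoculum 5×10^5 cfu prepared in 0.9% saline against a McFarland standard. Compounds dissolved in DMSO, 2-fold serial dilutions, final 1–512 µg/mL (DMSO ≤3.125% v/v). MIC taken as lowest concentration with no visible growth.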

[2] = test system: Staphylococcus aureus; assay: Antimicrobial activity against multidrug-resistant Staphylococcus aureus over expressing NorA MDR efflux pump; procedure, shortened: as §1
[3] = test system: KB; assay: Cytotoxicity against human KB cells after 72 hrs; details: read-out: ED50 (the source's name)
Procedure, shortened: (§2)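 Cells grown in RPMI 1640 with 10% fetal bovine serum at 37 °C, 5% CO2, humidified. Log-phase cells treated in triplicate with test samples at 0.16–20 μg/mL for 72 h. Growth read by the NCI sulforhodamine method. ED50 is the dose inhibiting 50% of control growth, estimated from a semilog plot of concentration against percentage of viable cells.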

[4] = test system: HEp-2; assay: Cytotoxicity against human Hep2 cells after 72 hrs; details: HEp-2, 72 h, read-out: ED50 (the source's name); procedure, shortened: as §2
[5] = test system: HeLa; assay: Cytotoxicity against human HeLa cells after 72 hrs; details: read-out: ED50 (the source's name); procedure, shortened: as §2
[6] = test system: Staphylococcus aureus; assay: Antimicrobial activity against epidemic methicillin-resistant Staphylococcus aureus 15 containing mecA gene; procedure, shortened: as §1
[7] = test system: Staphylococcus aureus; assay: Antimicrobial activity against Staphylococcus aureus ATCC 25923
Procedure, shortened: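 Broth microdilution MIC per NCCLS guidelines, at least in duplicate. Inoculum 5×10^5 cfu prepared in 0.9% saline against a McFarland standard. Cation-adjusted Mueller-Hinton broth with 20 mg/L Ca2+ and 10 mg/L Mg2+. Compounds dissolved in DMSO, then 2-fold serial dilutions, final 1–512 μg/mL; DMSO at most 3.125% v/v. MIC is the lowest concentration giving no visible growth.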

Row | Structure (SMILES) | MIC [1] | MIC [2] | EC50 [3] | EC50 [4] | EC50 [5] | MIC [6] | MIC [7]
1 | CCCCC[C@H]1CCCCCCCCCC(=O)O[C@H]2[C@H](O[C@H]3[C@H](O1)O[C@H](C)[C@H](O)[C@@H]3O)O[C@@H](C)[C@H](O[C@@H]1O[C@@H](C)[C@H](O[C@@H]3O[C@@H](C)[C@H](OC(=O)[C@@H](C)CC)[C@@H](O)[C@H]3O)[C@@H](O[C@@H]3O[C@@H](C)[C@H](O)[C@@H](O)[C@H]3O)[C@H]1OC(=O)[C@@H](C)CC)[C@H]2O [MURUCOIDIN III] | > 512 µg/mL | > 512 µg/mL | 15.4 µg/mL (≈ 13.4 µM) | 10.7 µg/mL (≈ 9.28 µM) | > 20 µg/mL | > 512 µg/mL | > 512 µg/mL
2 | CCCCC[C@H]1CCCCCCCCCC(=O)O[C@H]2[C@H](O[C@H]3[C@H](O1)O[C@H](C)[C@H](O)[C@@H]3O)O[C@@H](C)[C@H](O[C@@H]1O[C@@H](C)[C@H](O[C@@H]3O[C@@H](C)[C@H](OC(=O)C(C)C)[C@@H](O)[C@H]3O)[C@@H](O[C@@H]3O[C@@H](C)[C@H](O)[C@@H](O)[C@H]3O)[C@H]1OC(=O)[C@@H](C)CC)[C@H]2O [MURUCOIDIN II] | > 512 µg/mL | > 512 µg/mL | > 20 µg/mL | > 20 µg/mL | 16 µg/mL (≈ 14 µM) | > 512 µg/mL | > 512 µg/mL
3 | CCCCC[C@H]1CCCCCCCCCC(=O)O[C@H]2[C@H](O[C@H]3[C@H](O1)O[C@H](C)[C@H](O)[C@@H]3O)O[C@@H](C)[C@H](O[C@@H]1O[C@@H](C)[C@H](O[C@@H]3O[C@@H](C)[C@H](OC(=O)[C@@H](C)CC)[C@@H](O)[C@H]3O)[C@@H](O[C@@H]3O[C@H](CO)[C@@H](O)[C@H](O)[C@H]3O)[C@H]1OC(=O)[C@@H](C)CC)[C@H]2O [MURUCOIDIN IV] | > 512 µg/mL | > 512 µg/mL | 15 µg/mL (≈ 12.8 µM) | 4 µg/mL (≈ 3.42 µM) | > 20 µg/mL | > 512 µg/mL | > 512 µg/mL
4 | CCCCC[C@H]1CCCCCCCCCC(=O)O[C@H]2[C@@H](O)[C@H](O[C@H]3[C@H](O1)O[C@H](C)[C@H](O)[C@@H]3O)O[C@@H](C)[C@@H]2O[C@@H]1O[C@@H](C)[C@H](O[C@@H]2O[C@@H](C)[C@H](OC(=O)C(C)C)[C@@H](O)[C@H]2O)[C@@H](O[C@@H]2O[C@@H](C)[C@H](O)[C@@H](O)[C@H]2O)[C@H]1OC(=O)[C@@H](C)CC [MURUCOIDIN IX] | > 512 µg/mL | > 512 µg/mL | > 20 µg/mL | 10.2 µg/mL (≈ 8.95 µM) | 12.4 µg/mL (≈ 10.9 µM) | > 512 µg/mL | > 512 µg/mL
5 | CCCCC[C@H]1CCCCCCCCCC(=O)O[C@H]2[C@H](O[C@H]3[C@H](O1)O[C@H](C)[C@H](O)[C@@H]3O)O[C@@H](C)[C@H](O[C@@H]1O[C@@H](C)[C@H](O[C@@H]3O[C@@H](C)[C@H](O)[C@@H](O)[C@H]3O)[C@@H](O[C@@H]3O[C@@H](C)[C@H](O)[C@@H](O)[C@H]3O)[C@H]1OC(=O)[C@@H](C)CC)[C@H]2O [MURUCOIDIN I] | 512 µg/mL (≈ 479 µM) | 32 µg/mL (≈ 29.9 µM) | > 20 µg/mL | > 20 µg/mL | > 20 µg/mL | 256 µg/mL (≈ 239 µM) | > 512 µg/mL
6 | CCCCC[C@H]1CCCCCCCCCC(=O)O[C@H]2[C@H](O[C@H]3[C@H](O1)O[C@H](CO)[C@@H](O)[C@@H]3O)O[C@@H](C)[C@H](O[C@@H]1O[C@@H](C)[C@H](O[C@@H]3O[C@@H](C)[C@H](OC(=O)[C@@H](C)CC)[C@@H](O)[C@H]3O)[C@@H](O[C@@H]3O[C@@H](C)[C@H](O)[C@@H](O)[C@H]3O)[C@H]1OC(=O)[C@@H](C)CC)[C@H]2O [MURUCOIDIN VIII] | > 512 µg/mL | > 512 µg/mL | 17.9 µg/mL (≈ 15.3 µM) | 14.2 µg/mL (≈ 12.1 µM) | 16.4 µg/mL (≈ 14 µM) | > 512 µg/mL | > 512 µg/mL
7 | CCCCC[C@H]1CCCCCCCCCC(=O)O[C@H]2[C@H](O[C@H]3[C@H](O1)O[C@H](CO)[C@@H](O)[C@@H]3O)O[C@@H](C)[C@H](O[C@@H]1O[C@@H](C)[C@H](O[C@@H]3O[C@@H](C)[C@H](OC(=O)C(C)C)[C@@H](O)[C@H]3O)[C@@H](O[C@@H]3O[C@@H](C)[C@H](O)[C@@H](O)[C@H]3O)[C@H]1OC(=O)[C@@H](C)CC)[C@H]2O [MURUCOIDIN VII] | 512 µg/mL (≈ 443 µM) | 32 µg/mL (≈ 27.7 µM) | > 20 µg/mL | > 20 µg/mL | > 20 µg/mL | 256 µg/mL (≈ 222 µM) | > 512 µg/mL
8 | CCCCCCCCCCCC(=O)O[C@H]1[C@H](O[C@@H]2[C@H]3OC(=O)CCCCCCCCC[C@H](CCCCC)O[C@@H]4O[C@H](CO)[C@@H](O)[C@H](O)[C@H]4O[C@H](O[C@H]2C)[C@@H]3O)O[C@@H](C)[C@H](O[C@@H]2O[C@@H](C)[C@H](OC(=O)[C@@H](C)CC)[C@@H](O)[C@H]2O)[C@H]1O[C@@H]1O[C@@H](C)[C@H](O)[C@@H](O)[C@H]1O [MURUCOIDIN VI] | 512 µg/mL (≈ 404 µM) | 32 µg/mL (≈ 25.2 µM) | > 20 µg/mL | > 20 µg/mL | > 20 µg/mL | 256 µg/mL (≈ 202 µM) | > 512 µg/mL
